Where “and” joins values, the source holds several entries; their conditions need not be identical. Equal entries are not always repeated. Where two headings read alike, the source gives them in different places.
Assays:
Safety and tolerability = assay type: in vivo, human
[1] = historical nonobese peers, mean ± SD, ref Ward et al.[22], cited from earlier work
[2] = assay type: in vivo, human; conditions: for half-life / Cmax / AUC(0-t) / AUC(0-inf): human, plasma; for AUC(0-t): Uncorrected AUC0-last; for AUC(0-t) / AUC(0-inf) / % AUC0-∞ extrapolated from AUC0-last / AUC0-∞ corrected for TBW-normalized dose / CL/F normalized to TBW / Cmax corrected for LBW-normalized dose / Cmax corrected for TBW-normalized dose / Vd/F normalized to TBW: mean ± SD; for AUC(0-inf): Uncorrected AUC0-∞; for tlag: median (range)
Method in brief: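 Fasted obese children 6–17 y, CYP2C19-genotyped (*2, *3, *4, *17; classed EM/IM/PM), received a single oral dose of ~1.2 mg/kg LBW. Catheter blood was drawn predose, half-hourly 0.5–4 h, and at 6 and 8 h, plus 12 h for PMs. Parent and sulfone metabolite were measured by validated LC-MS/MS in duplicate, using the mean. Noncompartmental analysis: λz from ≥3 terminal points, linear trapezoidal AUC, AUCinf = AUClast + CT/λz; Cmax and AUC corrected to 1 mg/kg TBW or LBW dose.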

[3] = both, oral, obese, age 6–11 y (n = 18)
[4] = both, oral, obese, age 12–17 y (n = 21)
[5] = non-PMs, Morbidly obese (BMI >99%), mean (SD)
[6] = non-PMs, obesity status Obese (BMI ≥95%), mean (SD)
[7] = obese non-PMs, ALT High (>Q3), mean (SD)
[8] = obese non-PMs, ALT Low (<Q1), mean (SD)
[9] = obese non-PMs, AST High (>Q3), mean (SD)
[10] = obese non-PMs, AST Low (<Q1), mean (SD)
[11] = obese non-PMs, Female, mean (SD)
[12] = obese non-PMs, Waist:hip ratio High (>Q3), mean (SD)
[13] = obese non-PMs, Waist:hip ratio Low (<Q1), mean (SD)
[14] = obese, 2C19 genotype EM, mean (SD)
[15] = obese, 2C19 genotype IM, mean (SD)
[16] = obese, age 6–11 y, non-PMs, mean, SD

## COc1ccnc(C[S+]([O-])c2nc3ccc(OC(F)F)cc3[nH]2)c1OC (stereo not drawn) [pantoprazole]
Safety and tolerability; 7 of the 41 study participants, nine AEs, single oral dose
  Study participants with AEs: 17%
Safety and tolerability; 41 participants, single oral dose, follow-up day 10–13
  Serious AEs: No serious AEs
Safety and tolerability; all AEs
  Severity of AEs: mild
Safety and tolerability; two AEs (headache and hiccups)
  AEs considered related to study drug: 5%
[1]; age 6–11 y (n = 13)
  AUC0-∞ corrected for TBW-normalized dose: 3.1 ± 1.4 mcg*h/mL/1 mg/kg TBW
  CL/F normalized to TBW: 0.40 ± 0.22 L/h/kg TBW
  Cmax corrected for TBW-normalized dose: 2.1 ± 1.1 mcg/mL/1 mg/kg TBW
  Uncorrected AUC0-∞: 3800 ± 1800 ng·h/mL
  Vd/F normalized to TBW: 0.40 ± 0.27 L/kg TBW
  t1/2: 42 ± 12 min
[1]; age 12–17 y (n = 11)
  AUC0-∞ corrected for TBW-normalized dose: 6.9 ± 3.4 mcg*h/mL/1 mg/kg TBW
  CL/F normalized to TBW: 0.18 ± 0.08 L/h/kg TBW
  Cmax corrected for TBW-normalized dose: 3.7 ± 1.8 mcg/mL/1 mg/kg TBW
  Uncorrected AUC0-∞: 4300 ± 3100 ng·h/mL
  Uncorrected Cmax: 2200 ± 1400 ng/mL
  Vd/F normalized to TBW: 0.21 ± 0.06 L/kg TBW
  t1/2: 54 ± 18 min
[2]; both, im, t1/2, obese, 2C19 genotype IM, mean (SD)
  half-life: 63 min
[2]; both, oral
  Cmax: 4100 ± 1180 ng/mL
[2]; [3]
  AUC(0-t): 6170 ± 2170 ng·h/mL
  AUC(0-inf): 6260 ± 2260 ng·h/mL
[2]; [4]
  AUC(0-t): 7470 ± 2800 ng·h/mL
  AUC(0-inf): 7690 ± 3450 ng·h/mL
[2]; both, oral, t1/2, non-PMs, Morbidly obese (BMI >99%), mean (SD)
  half-life: 61.8 min
[2]; both, oral, t1/2, non-PMs, obesity status Obese (BMI ≥95%), mean (SD)
  half-life: 58.2 min
[2]; both, oral, t1/2, obese non-PMs, ALT High (>Q3), mean (SD)
  half-life: 57.6 min
[2]; both, oral, t1/2, obese non-PMs, ALT Low (<Q1), mean (SD)
  half-life: 58.2 min
[2]; both, oral, t1/2, obese non-PMs, AST High (>Q3), mean (SD)
  half-life: 51 min
[2]; both, oral, t1/2, obese non-PMs, AST Low (<Q1), mean (SD)
  half-life: 63.6 min
[2]; both, oral, t1/2, obese, 2C19 genotype EM, mean (SD)
  half-life: 57 min
[2]; both, oral, t1/2, obese, age 12–17 y, mean, SD
  half-life: 64.8 ± 15.6 min
[2]; both, po
  Cmax: 4270 ± 1430 ng/mL
[2]; female, oral, t1/2, obese non-PMs, mean (SD)
  half-life: 61.8 min
[2]; male, oral, t1/2, obese non-PMs, mean (SD)
  half-life: 57 min
[2]; [5]
  AUC0-∞ corrected for LBW-normalized dose: 6.17 (1.89) mcg*h/mL/1 mg/kg LBW
  CL/F normalized by LBW: 0.18 (0.06) L/h/kg LBW
  Vd/F normalized by LBW: 0.25 (0.05) L/kg LBW
[2]; [6]
  AUC0-∞ corrected for LBW-normalized dose: 6.36 (2.97) mcg*h/mL/1 mg/kg LBW
  CL/F normalized by LBW: 0.20 (0.11) L/h/kg LBW
  Vd/F normalized by LBW: 0.25 (0.09) L/kg LBW
[2]; [7]
  AUC0-∞ corrected for LBW-normalized dose: 6.12 (2.08) mcg*h/mL/1 mg/kg LBW
  CL/F normalized by LBW: 0.18 (0.07) L/h/kg LBW
  Vd/F normalized by LBW: 0.25 (0.09) L/kg LBW
[2]; [8]
  AUC0-∞ corrected for LBW-normalized dose: 5.75 (1.97) mcg*h/mL/1 mg/kg LBW
  CL/F normalized by LBW: 0.19 (0.06) L/h/kg LBW
  Vd/F normalized by LBW: 0.25 (0.04) L/kg LBW
[2]; [9]
  AUC0-∞ corrected for LBW-normalized dose: 5.66 (1.40) mcg*h/mL/1 mg/kg LBW
  CL/F normalized by LBW: 0.19 (0.06) L/h/kg LBW
  Vd/F normalized by LBW: 0.23 (0.05) L/kg LBW
[2]; [10]
  AUC0-∞ corrected for LBW-normalized dose: 6.04 (1.97) mcg*h/mL/1 mg/kg LBW
  CL/F normalized by LBW: 0.19 (0.09) L/h/kg LBW
  Vd/F normalized by LBW: 0.27 (0.06) L/kg LBW
[2]; obese non-PMs, Female (n = 18), mean (SD)
  Vd/F normalized by LBW: 0.28 (0.08) L/kg LBW
[2]; obese non-PMs, Female (n = 18), mean (SD), listed as Pantoprazole
  Vd/F normalized by LBW: 0.28 [0.08] L/kg LBW
[2]; [11]
  AUC0-∞ corrected for LBW-normalized dose: 6.03 (3.20) mcg*h/mL/1 mg/kg LBW
  CL/F normalized by LBW: 0.21 (0.11) L/h/kg LBW
[2]; obese non-PMs, Male (n = 17), mean (SD)
  Vd/F normalized by LBW: 0.22 (0.06) L/kg LBW
[2]; obese non-PMs, Male (n = 17), mean (SD), listed as Pantoprazole
  Vd/F normalized by LBW: 0.22 [0.06] L/kg LBW
[2]; obese non-PMs, Male, mean (SD)
  AUC0-∞ corrected for LBW-normalized dose: 6.57 (1.88) mcg*h/mL/1 mg/kg LBW
  CL/F normalized by LBW: 0.17 (0.06) L/h/kg LBW
[2]; [12]
  AUC0-∞ corrected for LBW-normalized dose: 6.63 (3.57) mcg*h/mL/1 mg/kg LBW
  CL/F normalized by LBW: 0.20 (0.13) L/h/kg LBW
  Vd/F normalized by LBW: 0.24 (0.09) L/kg LBW
[2]; [13]
  AUC0-∞ corrected for LBW-normalized dose: 5.76 (2.31) mcg*h/mL/1 mg/kg LBW
  CL/F normalized by LBW: 0.20 (0.09) L/h/kg LBW
  Vd/F normalized by LBW: 0.28 (0.08) L/kg LBW
[2]; [14]
  AUC0-∞ corrected for LBW-normalized dose: 5.09 (1.81) mcg*h/mL/1 mg/kg LBW
  CL/F normalized by LBW: 0.23 (0.10) L/h/kg LBW
  Vd/F normalized by LBW: 0.29 (0.07) L/kg LBW
[2]; [15]
  AUC0-∞ corrected for LBW-normalized dose: 7.90 (2.72) mcg*h/mL/1 mg/kg LBW
  CL/F normalized by LBW: 0.14 (0.05) L/h/kg LBW
  Vd/F normalized by LBW: 0.20 (0.04) L/kg LBW
[2]; obese, age 6–11 y (n = 18), single oral dose
  tlag: 1.5 (1.0–3) h
[2]; obese, age 6–11 y (n = 18)
  % AUC0-∞ extrapolated from AUC0-last: 1.2 ± 1.6%
  AUC0-∞ corrected for TBW-normalized dose: 8.87 ± 4.00 mcg*h/mL/1 mg/kg TBW
  CL/F normalized to TBW: 0.14 ± 0.07 L/h/kg TBW
  Cmax corrected for LBW-normalized dose: 3.87 ± 1.39 mcg/mL/1 mg/kg LBW
  Cmax corrected for TBW-normalized dose: 5.99 ± 2.13 mcg/mL/1 mg/kg TBW
  Vd/F normalized to TBW: 0.16 ± 0.05 L/kg TBW
[2]; [16]
  AUC0-∞ corrected for LBW-normalized dose: 5.73 ± 2.48 mcg*h/mL/1 mg/kg LBW and 5.73 (2.48) mcg*h/mL/1 mg/kg LBW
  CL/F normalized to LBW: 0.21 ± 0.11 L/h/kg LBW and 0.21 (0.11) L/h/kg LBW
  Vd/F normalized to LBW: 0.25 ± 0.09 L/kg LBW and 0.25 (0.09) L/kg LBW
[2]; obese, age 12–17 y (n = 21)
  % AUC0-∞ extrapolated from AUC0-last: 2.5 ± 3.3%
  AUC0-∞ corrected for TBW-normalized dose: 11.56 ± 4.81 mcg*h/mL/1 mg/kg TBW
  CL/F normalized to TBW: 0.10 ± 0.04 L/h/kg TBW
  Cmax corrected for LBW-normalized dose: 3.7 ± 0.99 mcg/mL/1 mg/kg LBW
  Cmax corrected for TBW-normalized dose: 6.23 ± 1.73 mcg/mL/1 mg/kg TBW
  Vd/F normalized to TBW: 0.14 ± 0.04 L/kg TBW
  tlag: 2.0 (1.0–8.0) h
[2]; obese, age 12–17 y, mean, SD
  AUC0-∞ corrected for LBW-normalized dose: 6.82 ± 2.70 mcg*h/mL/1 mg/kg LBW and 6.82 (2.70) mcg*h/mL/1 mg/kg LBW
  CL/F normalized to LBW: 0.17 ± 0.06 L/h/kg LBW and 0.17 (0.06) L/h/kg LBW
  Vd/F normalized to LBW: 0.25 ± 0.07 L/kg LBW and 0.25 (0.07) L/kg LBW
[2]; only CYP2C19 PM vs non-PMs, higher
  AUC0-∞, PM relative to all the non-PMs: greater than 2 fold

Source: paper PMC5806153 (The Journal of pediatrics, 2018)
